The values that follow come from ChEMBL document CHEMBL1154181 (J Med Chem, 2009).

The subject of assay [1] is Mus musculus. Kind of assay: Antinociceptive activity in sc dosed mouse assessed as reduction in number of noxious stimulus-induced writhes. The assay is classed as functional.
For assay [2], the target named is T1, Alpha-2A adrenergic receptor (Homo sapiens, UniProt P08913).
T1 sequence (P08913 whole entry): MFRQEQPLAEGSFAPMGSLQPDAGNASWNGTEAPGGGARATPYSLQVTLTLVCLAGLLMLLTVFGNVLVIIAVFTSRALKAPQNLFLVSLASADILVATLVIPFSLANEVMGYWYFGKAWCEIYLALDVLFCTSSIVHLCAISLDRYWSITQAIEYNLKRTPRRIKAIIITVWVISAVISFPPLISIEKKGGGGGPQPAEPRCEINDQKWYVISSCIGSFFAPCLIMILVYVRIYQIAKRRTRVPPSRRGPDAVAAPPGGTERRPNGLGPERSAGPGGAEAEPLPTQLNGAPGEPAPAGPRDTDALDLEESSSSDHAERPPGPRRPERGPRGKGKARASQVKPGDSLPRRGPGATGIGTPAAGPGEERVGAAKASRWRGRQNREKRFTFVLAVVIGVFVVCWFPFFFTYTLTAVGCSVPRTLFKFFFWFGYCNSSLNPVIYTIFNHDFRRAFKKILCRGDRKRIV
Briefly: Displacement of [3H][…] from human recombinant adrenergic alpha2A receptor expressed in insect Sf9 cells after 60 mins.

The test system of assay [3] is Mus musculus. Briefly: Antinociceptive activity against thermal nociception in po dosed CD1 mouse assessed as increase in latency period to elicit jumping or hind paw licking measured after 15 to 90 mins postdose by hot plate method in presence of 1 mg/kg, ip opioid receptor antagonist naloxone hydrochloride administered 30 mins before compound infusion. It counts as functional. A digest of the protocol: (§1)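 Antagonist given ip 30 min before oral dosing (naloxone 1, mecamylamine 2, yohimbine 2, CGP 35348 50 mg/kg). Hot plate at 48.5 ± 0.1 °C inside a cylinder, cut-off 60 s; latencies at 15–90 min as %MPE. Peak-time quantal response (≥50% MPE); ED50 from at least four groups of six male CD-1 mice.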

Assay [4] has as its target T2, Alpha-1A adrenergic receptor (Rattus norvegicus) (UniProt P43140).
T2 sequence (whole entry): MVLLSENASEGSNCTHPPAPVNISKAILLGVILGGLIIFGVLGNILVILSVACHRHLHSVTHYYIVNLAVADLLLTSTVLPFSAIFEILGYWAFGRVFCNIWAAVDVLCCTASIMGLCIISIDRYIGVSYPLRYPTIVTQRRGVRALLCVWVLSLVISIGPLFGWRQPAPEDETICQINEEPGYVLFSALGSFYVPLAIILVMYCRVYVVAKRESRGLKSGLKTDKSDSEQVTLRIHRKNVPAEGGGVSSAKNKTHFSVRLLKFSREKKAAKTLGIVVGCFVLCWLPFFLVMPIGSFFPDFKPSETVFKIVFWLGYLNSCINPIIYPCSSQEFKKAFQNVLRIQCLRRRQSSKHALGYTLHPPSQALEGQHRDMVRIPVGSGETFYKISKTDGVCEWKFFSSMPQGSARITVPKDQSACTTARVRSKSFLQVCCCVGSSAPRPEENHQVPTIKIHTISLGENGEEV
Kind of assay: Inhibition of [3H]prazosin binding to adrenergic alpha1A receptor in Wistar rat submaxillary gland at 10 uM after 60 mins. The procedure, abridged: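 Wistar rat submaxillary gland membranes with 0.25 nM [3H]-prazosin. Nonspecific binding defined by 10 μM phentolamine. Buffer 50 mM Tris-HCl pH 7.4, 0.5 mM EDTA. Incubated 60 min at 25 °C, then filtered and counted. Duplicate; 1% DMSO final.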

Assay [5] concerns Mus musculus. Kind of assay: Antinociceptive activity against thermal nociception in po dosed CD1 mouse assessed as increase in latency period to elicit jumping or hind paw licking measured after 15 to 90 mins postdose by hot plate method. The assay is classed as functional.
In assay [6] the test system is Mus musculus. Briefly: Antinociceptive activity against thermal nociception in po dosed CD1 mouse assessed as increase in latency period to elicit jumping or hind paw licking measured after 15 to 90 mins postdose by hot plate method in presence of 2 mg/kg, ip alpha-2-adrenergic receptor antagonist yohimbine hydrochloride administered 30 mins before compound infusion. It counts as functional. The procedure, abridged:
as §1

Assay [7] relates to Mus musculus. Kind of assay: Antinociceptive activity against thermal nociception in po dosed CD1 mouse assessed as latency period to elicit jumping or hind paw licking at 1 mg/kg, po measured after 15 to 90 mins postdose by hot plate method. It counts as functional. A digest of the protocol: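 Male CD-1 mice (25–30 g), dosed orally at 1 mg/kg. Tail flick: radiant heat focused 3–4 cm from the tail tip, cut-off 15 s at 15 V. Hot plate: 48.5 ± 0.1 °C, licking, paw jerk or jump, cut-off 60 s. Baseline is the mean of three readings 15 min apart. Latency followed to 120 min (tail) or 90 min (plate); data as %MPE.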

Assay [8] concerns Mus musculus. Kind of assay: Antinociceptive activity against radiant heat-induced nociception in po dosed CD1 mouse assessed as increase in tail withdrawal latency measured after 15 to 120 mins postdose by tail flick test in presence of 1 mg/kg, ip opioid receptor antagonist naloxone hydrochloride administered 30 mins before compound infusion. It counts as functional. The procedure, abridged: (§2)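 Antagonist given ip 30 min before oral dosing (naloxone 1, mecamylamine 2, yohimbine 2, CGP 35348 50 mg/kg). Tail flick with radiant heat at the tail tip, cut-off 15 s; latencies at 15–120 min converted to %MPE. Peak-time quantal response (≥50% MPE); ED50 from at least four groups of six male CD-1 mice.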

In assay [9] the test system is Mus musculus. Briefly: Antinociceptive activity against thermal nociception in po dosed CD1 mouse assessed as increase in latency period to elicit jumping or hind paw licking measured after 15 to 90 mins postdose by hot plate method in presence of 50 mg/kg, ip GABAB receptor antagonist CGP 35348 administered 30 mins before compound infusion. It counts as functional. A digest of the protocol:
as §1

For assay [10], the target named is T3, Alpha-1A adrenergic receptor (Rattus norvegicus, UniProt P43140).
T3 sequence (P43140 whole entry): T2 sequence (whole entry)
Kind of assay: Displacement of [3H]prazosin from adrenergic alpha1A receptor in Wistar rat submaxillary gland after 60 mins. The assay is classed as tissue-based.

Assay [11] has as its target T4, Alpha-2A adrenergic receptor (Homo sapiens) (UniProt P08913).
T4 sequence (whole entry): T1 sequence (P08913 whole entry)
Kind of assay: Inhibition of [3H][…] binding to human recombinant adrenergic alpha2A receptor expressed in insect Sf9 cells at 10 uM after 60 mins. The procedure, abridged:
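Sf9 membranes expressing human recombinant α2A, with 1 nM [3H]-MK-912. Nonspecific binding defined by 10 μM WB-4101. Buffer 50 mM Tris-HCl pH 7.4, 12.5 mM MgCl2, 2 mM EDTA. Incubated 60 min at 25 °C, then filtered and counted by scintillation. Duplicate; 1% DMSO final.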

For assay [12], the system named is Mus musculus. Briefly: Antinociceptive activity against radiant heat-induced nociception in icv dosed CD1 mouse assessed as increase in tail withdrawal latency measured after 15 to 120 mins postdose by tail flick test. It counts as functional. A digest of the protocol: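 Male CD-1 mice anesthetized with ketamine-xylazine (80 + 10 mg/kg ip). Dosed into the right lateral ventricle (+2 mm ML, −0.3 mm AP to bregma, 2 mm depth). Tail flick with radiant heat, cut-off 15 s. Latency read at 15–120 min as %MPE.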

The test system of assay [13] is Mus musculus. Briefly: Antinociceptive activity against radiant heat-induced nociception in po dosed CD1 mouse assessed as increase in tail withdrawal latency measured after 15 to 120 mins postdose by tail flick test in presence of 50 mg/kg, ip GABAB receptor antagonist CGP-35348 administered 30 mins before compound infusion. It counts as functional. A digest of the protocol: as §2

Regarding `C=Cc1c(C)nn(CCCN2CCN(c3ccc(C)cc3)CC2)c(=O)c1N`, the ED50 was 2.5 mg/kg in the assay with Mus musculus [1]; 1.1 mg/kg in the assay with Mus musculus [3]; 0.5 mg/kg in the assay with Mus musculus [5]; 8.6 mg/kg with Mus musculus [6]; 1.2 mg/kg in the assay with Mus musculus [8]; 0.6 mg/kg with Mus musculus [9]. In addition, the values for the ED50 with Mus musculus [12] and with Mus musculus [13] were 3.5 µg and 0.5 mg/kg, respectively. For the same molecule, the IC50 came out at 320 nM in [2] and 56 nM in assay [10]. The results for the Emax in [4] and in assay [11] were 101% and 100%, respectively. In the assay on Mus musculus [7], the Activity was 30 min.
